Assay results from ChEMBL document CHEMBL4673269, “Discovery of S64315, a Potent and Selective Mcl-1 Inhibitor” (J Med Chem, 2020).
pIC50: −log10 of the molar value. Calls of active or inactive are those of the source. The rule behind the calls is not given here.

Assays:
Cytochrome P450 3A4 = Cytochrome P450 3A4 (Homo sapiens, UniProt P08684); assay: Inhibition of CYP3A4 (unknown origin); format: ADME
Procedure, shortened: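 High-throughput drug-drug interaction screen using human CYP450-transfected cells; IC50 determined for CYP3A4 inhibition.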

Cytochrome P450 2C8 = Cytochrome P450 2C8 (Homo sapiens, UniProt P10632); assay: Drug metabolism assessed as CYP2C8 (unknown origin) mediated metabolism; format: ADME
AMO1 [1] = assay: Antitumor activity against human AMO1 xenografted in CB-17 SCID mouse assessed as tumor growth inhibition at 12.5 mg/kg, iv administered daily measured on day 10; format: functional; details: 240 h, read-out: TGI
Procedure, shortened: (§1)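 Female CB-17 SCID mice, 6−7 weeks old. 5 × 10⁶ AMO-1 cells in growth medium/Matrigel 50:50 injected subcutaneously in the right flank. Randomised at about 200 mm³, n = 8 to 10 per group. Dosed iv in 20% HPbCD–25 mM HCl, daily for 5 days or weekly for 4 weeks. Calipers 2−3 times weekly; volume = length × width²/2. TGI computed from median change in volume versus control; delay judged at median volume 500 mm³.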

AMO1 [2] = assay: Antitumor activity against human AMO1 xenografted in CB-17 SCID mouse assessed as tumor regression at 12.5 mg/kg, iv administered for 5 consecutive days and observed upto day 35 post last dose; format: functional, organism-based; details: time 35.0 day; procedure, shortened: as §1
AMO1 [3] = assay: Antitumor activity against human AMO1 xenografted in CB-17 SCID mouse assessed as maximum tumor growth inhibition at 12.5 mg/kg, iv administered for 5 consecutive days measured post-last dose; format: functional; design: scale not given: the % may be the effect or the level left; details: time 5 day; procedure, shortened: as §1
AMO1 [4] = assay: Antitumor activity against human AMO1 xenografted in CB-17 SCID mouse assessed as maximum tumor growth inhibition at […] mg/kg, iv administered for 5 consecutive days measured post-last dose; format: functional; design: scale not given: the % may be the effect or the level left; details: time 5 day
MINO = assay: Antiproliferative activity against human Mino assessed as reduction in cell viability incubated for 3 days by Cell Titer Blue assay; format: functional; details: time 3.0 day
HuT78 = assay: Antiproliferative activity against human HUT78 assessed as reduction in cell viability incubated for 3 days by Cell Titer Blue assay; format: functional, cell-based; details: time 3.0 day
SU-DHL-1 = assay: Antiproliferative activity against human SU-DHL1 assessed as reduction in cell viability incubated for 3 days by Cell Titer Blue assay; format: functional, cell-based; details: time 3.0 day
THP-1 [5] = assay: Antiproliferative activity against human THP-1 assessed as reduction in cell viability incubated for 3 days by Cell Titer Blue assay; format: functional, cell-based; details: time 3.0 day
THP-1 [6] = assay: Induction of apoptosis in Bax/Bak knockout human THP1 cells at 1 to 3000 nM incubated for 2 hrs by annexin-V-FITC and propidium iodide staining based by flow cytometry; format: functional, cell-based; details: dose 1-3000 nM
Procedure, shortened: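 THP-1 cells, wild type or CRISPR BAX/BAK knockout (verified by Western blot), were treated for 2 h. They were washed in binding buffer (10 mM Hepes, 140 mM NaCl, 2.5 mM CaCl₂) and stained with annexin V-FITC and PI for 15 min at 20 °C in the dark. 10⁴ cells per sample were read by flow cytometry. Apoptotic plus necrotic cells were normalised to total cells. Two biological replicates; DMSO control.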

[7] = molecular target: Induced myeloid leukemia cell differentiation protein Mcl-1 (Homo sapiens) (UniProt Q07820); assay: Stabilization of Mcl-1 in human HCT116 cells assessed as increase in Mcl-1 protein levels incubated for 16 hrs by western blot analysis; format: cell-based; details: HCT-116, dose 0.3-10000 nM
Procedure, shortened: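 HCT116 cells were seeded at 0.25×10⁶ per 35 mm dish in RPMI 1640 with 10% decomplemented FBS, 2 mM L-glutamine and 10 mM Hepes pH 7.4, at 37 °C and 5% CO₂. After 48 h they were dosed for 16 h and lysed in Hepes/KCl/MgCl₂/EDTA/1% NP40 buffer with inhibitors. Lysate (20 μg) was immunoblotted for Mcl-1, with actin as loading control.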

[8] = Clearance in mouse at […] mg/kg, iv formulated with 20 % HPBCD in water/ […]% HCl; format: ADME, organism-based; details: in vivo
[9] = Plasma protein binding in mouse assessed as unbound fraction; format: ADME, cell-free

Chain of Cytochrome P450 3A4 (P08684 whole entry): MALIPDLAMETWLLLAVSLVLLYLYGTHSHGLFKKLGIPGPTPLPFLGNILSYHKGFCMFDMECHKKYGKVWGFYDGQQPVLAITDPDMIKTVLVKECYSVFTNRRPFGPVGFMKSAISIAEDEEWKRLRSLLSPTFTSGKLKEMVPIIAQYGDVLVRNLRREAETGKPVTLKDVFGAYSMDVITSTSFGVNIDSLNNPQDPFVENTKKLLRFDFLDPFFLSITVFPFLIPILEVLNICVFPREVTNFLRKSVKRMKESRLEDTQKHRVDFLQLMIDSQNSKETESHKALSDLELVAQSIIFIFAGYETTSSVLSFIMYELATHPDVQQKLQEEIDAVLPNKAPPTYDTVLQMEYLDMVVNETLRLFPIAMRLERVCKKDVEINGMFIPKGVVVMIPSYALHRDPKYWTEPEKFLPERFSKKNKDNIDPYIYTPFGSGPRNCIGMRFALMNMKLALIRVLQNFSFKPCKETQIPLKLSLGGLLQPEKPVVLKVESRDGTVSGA
Chain of Cytochrome P450 2C8 (P10632 whole entry): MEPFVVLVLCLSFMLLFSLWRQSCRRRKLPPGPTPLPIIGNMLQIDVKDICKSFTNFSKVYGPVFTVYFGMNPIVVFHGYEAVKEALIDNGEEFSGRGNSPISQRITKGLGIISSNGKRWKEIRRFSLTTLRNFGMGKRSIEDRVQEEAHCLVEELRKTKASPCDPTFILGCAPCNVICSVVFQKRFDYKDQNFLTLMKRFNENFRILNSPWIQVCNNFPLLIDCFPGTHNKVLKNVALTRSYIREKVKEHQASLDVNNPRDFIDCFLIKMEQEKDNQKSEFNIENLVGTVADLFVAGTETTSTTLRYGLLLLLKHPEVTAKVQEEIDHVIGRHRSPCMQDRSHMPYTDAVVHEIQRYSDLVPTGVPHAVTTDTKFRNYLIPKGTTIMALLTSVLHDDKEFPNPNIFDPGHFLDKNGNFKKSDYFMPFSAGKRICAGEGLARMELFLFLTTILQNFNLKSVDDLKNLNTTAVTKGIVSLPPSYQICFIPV
Chain of Induced myeloid leukemia cell differentiation protein Mcl-1 (Homo sapiens) (Q07820 whole entry): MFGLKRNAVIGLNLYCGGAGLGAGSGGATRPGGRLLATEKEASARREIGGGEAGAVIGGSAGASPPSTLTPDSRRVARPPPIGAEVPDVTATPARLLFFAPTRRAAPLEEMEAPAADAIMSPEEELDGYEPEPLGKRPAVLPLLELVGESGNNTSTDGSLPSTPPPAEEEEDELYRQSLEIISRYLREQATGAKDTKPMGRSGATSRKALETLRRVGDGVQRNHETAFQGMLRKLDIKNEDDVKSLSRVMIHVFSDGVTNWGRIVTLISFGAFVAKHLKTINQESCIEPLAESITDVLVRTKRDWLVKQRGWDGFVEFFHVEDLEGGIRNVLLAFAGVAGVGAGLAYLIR

pIC50 (Cytochrome P450 3A4): 5.74
Drug metabolism (Cytochrome P450 2C8): Metabolite_Detected
Activity [7]: Dose-dependent effect
clearance [8]: 5.3 mL/min/kg
Fu [9]: 0.04%
Structure (SMILES): COc1ccccc1-c1nccc(COc2ccccc2C[C@@H](Oc2ncnc3sc(-c4ccc(F)cc4)c(-c4ccc(OCCN5CCN(C)CC5)c(Cl)c4C)c23)C(=O)O)n1
inhibition in vivo at 12.5 mg/kg (AMO1 [1]): 112%
Activity (AMO1 [2]): Active
Activity (AMO1 [3]): 162.8%
Activity (AMO1 [4]): 115.8%
Activity (MINO): Active
Activity (HuT78): Active
Activity (SU-DHL-1): Active
Activity (THP-1 [5]): Active
Activity (THP-1 [6]): inactive
